Data from article PMC9382663 (Nature, 2022).
Where no end group is shown, it is not given here. [ ]: non-standard residue; d: D form. pS = N[C@@H](COP(=O)(O)O)C(=O)O

Assays:
[1] = system: plasma antibody reactivity against EBNA1AA386–405; assay: Plasma ELISA with blocking of plasma IgG; type: binding, human; settings: blocking peptide 10 μg/ml, 2 h RT; nine high-reactivity MS samples
Summary of the method: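 384-well plates are coated overnight at 4°C with recombinant Protein G (2μg/ml) and washed 6x with PBST. Plasma (1:100) is bound overnight at 4°C, washed again, then blocked 2 h at RT with 10μg/ml peptide (scrambled control, EBNA1 AA386–405 or GlialCAM AA370–389 pSer376). Read-out is OD 450 nm normalized to the unblocked sample, with quadruplicate wells.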

[2] = system: mouse splenocytes and lymph node cells; assay: Cytokine ELISA in cell culture supernatant; type: cell-based; settings: cells of immunized mice re-stimulated with peptide
EBNA1AA386–405 = assay: Mouse plasma IgG ELISA against EBNA1 peptide; type: in vivo, SJL/J mice; settings: immunized mice, plasma 1:100
GlialCAM ICD = assay: Mouse plasma IgG ELISA against GlialCAM ICD; type: in vivo, SJL/J mice; settings: immunized mice, plasma 1:100
[3] = system: splenocytes and lymph node cells; assay: T cell proliferation by 3H-thymidine incorporation; type: cell-based, mouse; settings: cells pooled from n=10 immunized mice
[4] = system: experimental autoimmune encephalomyelitis (EAE); assay: EAE after peptide immunization; type: in vivo, SJL/J mice; settings: spinal cord histology, day 50; vs. scrambled peptide
[5] = molecular target: T1, biotinylated GlialCAM_(AA370–389 pSer376 pSer377) peptide (human) (UniProt Q14CZ8); assay: BLI
T1 sequence (peptide): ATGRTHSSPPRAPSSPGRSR

[6] = molecular target: T2, biotinylated GlialCAM_(AA370–389 pSer376) peptide (human) (UniProt Q14CZ8); assay: BLI
T2 sequence (peptide): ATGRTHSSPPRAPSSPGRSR

[7] = molecular target: T3, EBNA1_(AA386–405) 20mer peptide (Epstein-Barr virus); assay: ELISA
T3 chain: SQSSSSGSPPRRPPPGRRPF

[8] = molecular target: T4, biotinylated native GlialCAM_(AA370–389) peptide (Homo sapiens, UniProt Q14CZ8); assay: BLI
T4 chain: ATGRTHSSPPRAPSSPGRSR

[9] = molecular target: T5, biotinylated EBNA1_(AA386–405) peptide (Epstein-Barr virus, sequence as B95-8); assay: BLI
T5 chain: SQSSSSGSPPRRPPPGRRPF

[10] = molecular target: EBNA1 full-length protein AA1–641 (Epstein-Barr virus, strain ; …, UniProt P03211); assay: BLI
[11] = molecular target: GlialCAM protein (bio-layer interferometry) (Homo sapiens, UniProt Q14CZ8); assay: BLI
[12] = molecular target: actin filament associated protein 1 (AFAP1) on the HuProt microarray (Homo sapiens (Human)., UniProt Q8N556); assay: peptide or protein array
[13] = molecular target: unmutated ancestor of MS39p2w174 (germline) (human); assay: BLI

actin filament associated protein 1 (AFAP1) on the HuProt microarray, sequence (Q8N556 whole entry): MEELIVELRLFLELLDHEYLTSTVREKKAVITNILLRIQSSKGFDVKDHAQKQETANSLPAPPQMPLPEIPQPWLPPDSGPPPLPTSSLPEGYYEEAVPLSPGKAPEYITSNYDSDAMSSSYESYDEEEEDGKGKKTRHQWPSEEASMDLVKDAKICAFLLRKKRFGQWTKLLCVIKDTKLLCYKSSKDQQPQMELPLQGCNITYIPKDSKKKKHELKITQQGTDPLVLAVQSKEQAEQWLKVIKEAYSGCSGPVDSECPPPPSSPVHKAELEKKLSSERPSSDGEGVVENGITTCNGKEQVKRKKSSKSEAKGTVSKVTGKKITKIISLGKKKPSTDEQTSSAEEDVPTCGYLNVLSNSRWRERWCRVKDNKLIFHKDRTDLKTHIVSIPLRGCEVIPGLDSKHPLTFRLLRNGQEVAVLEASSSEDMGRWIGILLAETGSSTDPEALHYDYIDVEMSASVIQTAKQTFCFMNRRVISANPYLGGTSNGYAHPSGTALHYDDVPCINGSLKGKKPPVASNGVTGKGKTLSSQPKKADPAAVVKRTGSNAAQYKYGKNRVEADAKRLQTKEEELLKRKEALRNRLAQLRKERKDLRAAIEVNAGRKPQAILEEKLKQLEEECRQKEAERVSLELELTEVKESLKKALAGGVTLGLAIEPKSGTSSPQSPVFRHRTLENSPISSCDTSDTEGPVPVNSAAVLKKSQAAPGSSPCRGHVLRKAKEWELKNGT
EBNA1 full-length protein AA1–641, sequence (P03211 whole entry, the tested form may be a part): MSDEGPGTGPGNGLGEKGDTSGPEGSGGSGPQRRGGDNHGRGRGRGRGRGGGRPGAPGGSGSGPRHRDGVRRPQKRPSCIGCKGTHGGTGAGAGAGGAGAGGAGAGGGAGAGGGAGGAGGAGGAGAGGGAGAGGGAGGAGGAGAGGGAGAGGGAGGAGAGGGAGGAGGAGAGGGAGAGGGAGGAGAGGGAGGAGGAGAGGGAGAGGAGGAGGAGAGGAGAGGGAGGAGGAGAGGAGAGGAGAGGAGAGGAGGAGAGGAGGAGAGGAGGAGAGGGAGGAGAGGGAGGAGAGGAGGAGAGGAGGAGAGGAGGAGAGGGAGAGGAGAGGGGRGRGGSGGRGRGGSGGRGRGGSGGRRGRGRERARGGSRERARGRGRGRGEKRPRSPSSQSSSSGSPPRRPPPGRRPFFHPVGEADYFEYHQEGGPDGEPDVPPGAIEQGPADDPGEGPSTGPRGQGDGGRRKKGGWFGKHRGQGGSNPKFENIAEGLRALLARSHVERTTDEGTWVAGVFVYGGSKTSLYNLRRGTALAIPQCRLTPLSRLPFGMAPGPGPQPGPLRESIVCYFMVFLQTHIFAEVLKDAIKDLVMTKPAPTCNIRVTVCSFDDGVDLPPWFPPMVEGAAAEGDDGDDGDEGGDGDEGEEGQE

For “GlialCAMAA370–389 pSer376: GlialCAM 20mer peptide phosphorylated at Ser376 (ATGRTH[pS]SPPRAPSSPGRSR)”, the “blocking of anti-EBNA1AA386–405 plasma reactivity” value [1] was “inhibition”.

SQSSSSGSPPRRPPPGRRPF [EBNA1AA386–405] was tested, and the IL-17 secretion [2] was “suppressed”, the “secretion of IFN-γ, TNF, IL-12, IL-6 and IL-10” value [2] was “stimulated the secretion” and the “plasma IgG response to EBNA1AA386–405” value (EBNA1AA386–405) was “robust antibody responses”. The “plasma IgG response to GlialCAM ICD” value (GlialCAM ICD) was “robust antibody responses”, the “CD4+ T cell response” value [3] was “strong CD4+ T cell response” and the “CNS immune cell infiltration (H&E)” value [4] was “enhanced CNS immune cell infiltration”. For the same molecule, the “demyelination (Luxol Fast Blue)” value [4] was “enhanced”.

B1: mAb MS39p2w174 (antibody, V domains shown)
VH: QVQLVESGGGLVKPGGSLRLSCVSSGFTFSNYWMSWVRQAPGGGLEWVANINQDGSEKYYVDSVKGRFTSSRDNTKNSLFLQLNSLRAEDTGIYYCTRDPPYFDNWGQGTLVTVSS
VL: DVVLTQSPLSLPVILGQPASISCRSSQSLVYSDGRTYLNWFQQRPGQSPRRLIYKISKRDSGVPERFSGSGSGTDFTLEISRVEAEDVGIYYCMQGSHWPVTFGQGTKVEIK
With B1 the Kd [5] was 3.73 nM, the Kd [6] was 6.1 nM and the binding result [7] was “binds”. The Kd [8] was 302 nM, the Kd [9] was 2.67 nM and the Kd [10] was 1.99 nM. For the same molecule, the Kd [11] was 0.19 nM and the binding result [12] was “binds”.

B2: GlialCAM protein (bio-layer interferometry) (natural protein)
chain: VNITSPVRLIHGTVGKSALLSVQYSSTSSDRPVVKWQLKRDKPVTVVQSIGTEVIGTLRPDYRDRIRLFENGSLLLSDLQLADEGTYEVEISITDDTFTGEKTINLTVDVPISRPQVLVASTTVLELSEAFTLNCSHENGTKPSYTWLKDGKPLLNDSRMLLSPDQKVLTITRVLMEDDDLYSCMVENPISQGRSLPVKITVYRRSSLYIILSTGGIFLLVTLVTVCACWKPSKRKQKKLEKQNSLEYMDQNDDRLKPEADTLPRSGEQERKNPMALYILKDKDSPETEENPAPEPRSATEPGPPGYSVSPAVPGRSPGLPIRSARRYPRSPARSPATGRTHSSPPRAPSSPGRSRSASRTLRTAGVHIIREQDEAGPVEISA
B2 gave a Kd [13] of 10.5 nM.
